T1: Monocarboxylate transporter 4 (Homo sapiens, UniProt O15427)
T1 sequence (O15427 whole entry): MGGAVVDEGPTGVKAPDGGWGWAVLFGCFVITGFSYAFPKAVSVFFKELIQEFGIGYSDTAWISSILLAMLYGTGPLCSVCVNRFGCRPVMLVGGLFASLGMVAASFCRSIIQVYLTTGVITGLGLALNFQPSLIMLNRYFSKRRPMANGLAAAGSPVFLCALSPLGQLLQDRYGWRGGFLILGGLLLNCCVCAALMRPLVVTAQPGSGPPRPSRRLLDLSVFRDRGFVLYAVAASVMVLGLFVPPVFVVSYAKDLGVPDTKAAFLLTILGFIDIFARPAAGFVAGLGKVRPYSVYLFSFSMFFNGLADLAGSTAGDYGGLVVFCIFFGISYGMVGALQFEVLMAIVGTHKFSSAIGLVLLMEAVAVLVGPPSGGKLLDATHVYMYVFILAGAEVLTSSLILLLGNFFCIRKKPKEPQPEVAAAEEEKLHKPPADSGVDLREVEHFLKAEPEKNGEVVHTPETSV

T2: Monocarboxylate transporter 4 (Homo sapiens) (UniProt O15427)
T2 sequence (whole entry): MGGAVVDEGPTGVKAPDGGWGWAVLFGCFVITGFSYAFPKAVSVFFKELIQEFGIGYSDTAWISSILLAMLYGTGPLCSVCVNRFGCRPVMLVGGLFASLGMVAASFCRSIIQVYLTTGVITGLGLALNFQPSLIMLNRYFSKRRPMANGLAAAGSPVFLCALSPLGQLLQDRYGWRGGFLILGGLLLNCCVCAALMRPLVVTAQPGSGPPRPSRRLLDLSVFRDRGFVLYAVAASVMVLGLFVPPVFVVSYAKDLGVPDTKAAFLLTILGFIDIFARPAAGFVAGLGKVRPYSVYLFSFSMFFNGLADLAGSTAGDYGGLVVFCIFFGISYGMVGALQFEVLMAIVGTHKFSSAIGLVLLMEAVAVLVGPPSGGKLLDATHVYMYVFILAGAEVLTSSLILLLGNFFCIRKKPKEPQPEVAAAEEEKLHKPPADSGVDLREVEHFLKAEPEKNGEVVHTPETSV


Assays:
[1] = molecular target: T1, Monocarboxylate transporter 4; assay: TP_TRANSPORTER: inhibition of L-Lactate uptake (L-Lactate:30mM) in Xenopus laevis oocytes; type: functional, cell-based, Oocyte
Procedure, shortened: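 Human MCT4 cRNA (12 ng) injected into collagenase-treated stage V–VI oocytes, cultured 48–72 h at 18°C. Oocytes loaded with 5 μM BCECF-AM, 30 min, room temperature. Single oocyte superfused in uptake buffer pH 7.4 (NaCl isosmotically replaced). Inhibitor added simultaneously with 30 mM L-lactate at increasing concentrations. Initial acidification rate from first-order fit, as % of uninhibited rate. K0.5 from non-competitive fit, n=4–5 oocytes.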

[2] = molecular target: T2, Monocarboxylate transporter 4 (Homo sapiens); assay: (§1) TP_TRANSPORTER: uptake in Xenopus laevis oocytes; type: functional, cell-based; settings: Oocyte
Procedure, shortened: (§2)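 Stage V–VI oocytes were injected with 12 ng MCT4 or MCT1 cRNA and kept in Barth's medium at 18°C. They were assayed 48–72 h later after loading with 5 μM BCECF-AM (30 min, room temperature, pH 7.4 buffer). Single oocytes were superfused with monocarboxylate Na salt (isosmotic NaCl replacement). Initial acidification rate came from a first-order fit, normalised to L-lactate on the same oocyte, then Michaelis–Menten regression.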

[3] = substrate: CC(C)CC(=O)C(=O)O; assay: as §1; type: functional, cell-based; settings: Oocyte; procedure, shortened: as §2
[4] = substrate: CC(O)C(=O)[O-].[Na+]; assay: as §1; type: functional, cell-based; settings: Oocyte; procedure, shortened: as §2
[5] = substrate: CCC(=O)C(=O)O; assay: as §1; type: functional, cell-based; settings: Oocyte; procedure, shortened: as §2
[6] = substrate: CCC(O)C(=O)O; assay: as §1; type: functional, cell-based; settings: Oocyte; procedure, shortened: as §2
[7] = substrate: COC(=O)[C@H](C)Cl; assay: as §1; type: functional, cell-based; settings: Oocyte; procedure, shortened: as §2
[8] = substrate: O=C(O)CCCl; assay: as §1; type: functional, cell-based; settings: Oocyte; procedure, shortened: as §2

Molecule | IC50 [1] [µM] | Activity [2] | other results
N#C/C(=C\c1ccc(O)cc1)C(=O)O [alpha-CYANO-4-HYDROXYCINNAMIC ACID] | 991 |  | 
p-Chloromercuribenzenesulfonate |  |  | IC50 ([1]; oocyte): 21 µM
O=C(O)CCCO |  | is not a substrate [-] | 
O=CC(=O)O |  | is not a substrate [-] | 
O=C(CCc1ccc(O)cc1)c1c(O)cc(O)cc1O [PHLORETIN] | 41 |  | 
NC(=O)C(=O)O |  | is not a substrate [-] | 
O=C(O)C(=O)Cc1ccccc1 |  | is not a substrate [-] | 
CC(C)Cn1c(=O)n(C)c(=O)c2[nH]cnc21 [ISOBUTYLMETHYLXANTHINE] | 970 |  | 
O=C(O)O |  | is not a substrate [-] | 
O=C(O)c1cc([N+](=O)[O-])ccc1NCCCc1ccccc1 [5-NITRO-2-PHENYLPROPYLAMINOBENZOIC ACID [NPPB]] | 240 |  | 
O=C[O-].[Na+] |  | is not a substrate [-] | 
Monocarboxylate transporter 4 (Homo sapiens), O15427 (protein) MGGAVVDEGPTGVKAPDGGWGWAVLFGCFVITGFSYAFPKAVSVFFKELIQEFGIGYSDTAWISSILLAMLYGTGPLCSVCVNRFGCRPVMLVGGLFASLGMVAASFCRSIIQVYLTTGVITGLGLALNFQPSLIMLNRYFSKRRPMANGLAAAGSPVFLCALSPLGQLLQDRYGWRGGFLILGGLLLNCCVCAALMRPLVVTAQPGSGPPRPSRRLLDLSVFRDRGFVLYAVAASVMVLGLFVPPVFVVSYAKDLGVPDTKAAFLLTILGFIDIFARPAAGFVAGLGKVRPYSVYLFSFSMFFNGLADLAGSTAGDYGGLVVFCIFFGISYGMVGALQFEVLMAIVGTHKFSSAIGLVLLMEAVAVLVGPPSGGKLLDATHVYMYVFILAGAEVLTSSLILLLGNFFCIRKKPKEPQPEVAAAEEEKLHKPPADSGVDLREVEHFLKAEPEKNGEVVHTPETSV |  |  | Km [3]: 95 mM; Km [4]: 28 mM; Km [5]: 57 mM; Km [6]: 56 mM; Km [7]: 46 mM; Km [8]: 51 mM

Source: ChEMBL document CHEMBL2074454, “Characterisation of human monocarboxylate transporter 4 substantiates its role in lactic acid efflux from skeletal muscle” (J Physiol, 2000)
